Test results published in ChEMBL document CHEMBL1149716, “Synthesis and antidiabetic activity of 2,5-disubstituted-3-imidazol-2-yl-pyrrolo[2,3-b]pyridines and thieno[2,3-b]pyridines” (2007).
Activity calls are given as the source filed them. The calls are words filed in the database; no cut-off is given here.

Assays:
[1] = Insulinotropic activity in rat RIN5F cells assessed as glucose dependent insulin secretion per ug of total protein at 0.1 uM; format: functional
Method in brief: (§1)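 RIN5F cells seeded at 0.2×10^6 per well and grown overnight to 80% confluence. Preincubated 40 min in Krebs-Ringer Hepes buffer (1.1 mM glucose, 0.5% BSA, pH 7.4). Then exposed 30 min at 37 °C to compound with 16.7 mM glucose. Supernatant insulin by rat insulin ELISA, normalized to total protein (pg/μg/h). n = 3, mean ± SD.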

Mus musculus [2] = assay: Antidiabetic activity in ip dosed overnight fasted C57BL/6J mouse assessed as serum insulin level by ELISA; format: functional, organism-based
Method in brief: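 Male C57BL/6J mice (8–12 weeks, 25–30 g), randomized into groups of n = 6 by fed glucose and fasted overnight. Single ip dose of 1, 10 or 100 μM/kg/10 mL, suspended in normal saline (saline vehicle control). Retro-orbital blood taken under light ether at 30 min. Serum stored at -70 °C, then assayed by rat/mouse insulin ELISA. Mean ± SEM.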

[3] = Insulinotropic activity in rat RIN5F cells assessed as glucose dependent insulin secretion per ug of total protein at 1 uM; format: functional; method in brief: as §1
Mus musculus [4] = assay: Antidiabetic activity in overnight fasted C57BL/6J mouse assessed as reduction in serum glucose level at 1 uM to 100 uM, ip after 120 mins; format: functional, organism-based
Method in brief: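 Male C57BL/6J mice (8–12 weeks, 25–30 g), n = 6 per group, fasted overnight. Single ip dose of 1, 10 or 100 μM/kg/10 mL in saline (saline vehicle control). Retro-orbital blood under light ether at 0, 30, 60 and 120 min. Serum glucose by GOD/POD method, duplicate samples. Baseline-corrected curves and 0–120 min AUC; mean ± SEM.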

[5] = Insulinotropic activity in rat RIN5F cells assessed as glucose dependent insulin secretion per ug of total protein at 10 uM; format: functional; method in brief: as §1
Mus musculus [6] = assay: Antidiabetic activity in overnight fasted C57BL/6J mouse assessed as reduction in serum glucose level at 1 uM to 100 uM, ip after 60 mins; format: functional, organism-based
Method in brief: (§2)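 Male C57BL/6J mice (8–12 weeks, 25–30 g, bred in-house) randomized into groups (n = 6) by fed glucose, fasted overnight with water ad libitum. Compounds suspended in normal saline given ip at 1, 10 and 100 μM/kg/10 mL right after 0 min bleed. Retro-orbital blood under light ether at 0, 30, 60, 120 min; serum glucose by GOD/POD method, duplicate samples; mean ± SEM.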

Mus musculus [7] = assay: Antidiabetic activity in overnight fasted C57BL/6J mouse assessed as reduction in serum glucose level at 1 uM to 100 uM, ip after 30 mins; format: functional, organism-based; method in brief: as §2
[8] = Insulinotropic activity in rat RIN5F cells assessed as insulin secretion per ug of total protein at 1 uM; format: functional
Method in brief: (§3)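 RIN5F cells seeded at 0.2×10^6 per well, grown overnight to 80% confluence, then preincubated 40 min in Krebs-Ringer Hepes buffer (1.1 mM glucose, 0.5% BSA, pH 7.4). Incubated 30 min at 37 °C with compound in the absence of glucose (0 mM). Secreted insulin by rat insulin ELISA, normalized to total protein (pg/μg/h). n = 3, mean ± SD.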

[9] = Insulinotropic activity in rat RIN5F cells assessed as insulin secretion per ug of total protein at 10 uM; format: functional; method in brief: as §3
[10] = Insulinotropic activity in rat RIN5F cells assessed as insulin secretion per ug of total protein at 0.1 uM; format: functional; method in brief: as §3

| SMILES | Activity [1] [pg/h] | Activity [3] [pg/µg/h] | Activity [5] [pg/h] | other results |
| --- | --- | --- | --- | --- |
| Cc1sc2ncc(Cl)cc2c1C1=NCCN1 | 19.2 | 27.5 | 41.5 | Activity (Mus musculus [2]): Dose-dependent effect; Activity (Mus musculus [4]): Active |
| c1ccc(Cc2sc3ncccc3c2C2=NCCN2)cc1 | 14.4 | 18.8 | 31.6 |  |
| Clc1cnc2sc(C3CCCCC3)c(C3=NCCN3)c2c1 | 12.9 | 15.1 | 28.7 |  |
| Cc1[nH]c2ncccc2c1C1=NCCN1 | 14.9 | 18 | 32.4 |  |
| c1ccc(-c2sc3ncccc3c2C2=NCCN2)cc1 | 14.7 | 18 | 31.9 |  |
| Clc1cnc2[nH]c(C3CCCCC3)c(C3=NCCN3)c2c1 | 12.6 | 15 | 28.9 |  |
| Clc1cnc2scc(C3=NCCN3)c2c1 | 12.6 | 15 | 29 |  |
| CCc1[nH]c2ncc(Cl)cc2c1C1=NCCN1 | 18.9 | 26.1 | 39.9 |  |
| Clc1cnc2sc(Cc3ccccc3)c(C3=NCCN3)c2c1 | 13.9 | 18.2 | 31.9 |  |
| c1ccc(Cc2[nH]c3ncccc3c2C2=NCCN2)cc1 | 14.8 | 18.2 | 32.6 |  |
| Cc1[nH]c2ncc(Cl)cc2c1C1=NCCN1 | 19.3 | 27.7 | 41.7 | Activity (Mus musculus [2]): Dose-dependent effect; Activity (Mus musculus [4]): Active |
| c1ccc(-c2[nH]c3ncccc3c2C2=NCCN2)cc1 | 14.1 | 18.1 | 32.5 |  |
| c1cnc2sc(C3CCCCC3)c(C3=NCCN3)c2c1 | 12.6 | 14.7 | 28.1 |  |
| Clc1cnc2sc(-c3ccccc3)c(C3=NCCN3)c2c1 | 18 | 25.4 | 39 |  |
| Cc1[nH]c2ccc(Cl)cc2c1C1=NCCN1 | 16.3 | 22.4 | 36.5 | Activity (Mus musculus [6]): Active; Activity (Mus musculus [7]): Active |
| CCc1sc2ncccc2c1C1=NCCN1 | 13 | 15.5 | 29.1 |  |
| c1cnc2[nH]c(C3CCCCC3)c(C3=NCCN3)c2c1 | 12.4 | 14.3 | 28 |  |
| Clc1cnc2[nH]c(-c3ccccc3)c(C3=NCCN3)c2c1 | 18.2 | 25.5 | 39.2 |  |
| Clc1cnc2[nH]c(Cc3ccccc3)c(C3=NCCN3)c2c1 | 14.4 | 18.3 | 31.9 |  |
| CCc1sc2ncc(Cl)cc2c1C1=NCCN1 | 18.5 | 26.5 | 39.8 |  |
| CCCCNC(=O)NS(=O)(=O)c1ccc(C)cc1 [TOLBUTAMIDE] | 20 |  | 35.2 | Activity [8]: 20.7 pg/h; Activity [9]: 34.4 pg/h; Activity [10]: 19.7 pg/h |
| c1cnc2[nH]cc(C3=NCCN3)c2c1 | 12.1 | 14.1 | 28 |  |
| CCc1[nH]c2ncccc2c1C1=NCCN1 | 13.3 | 16.4 | 29.1 |  |
| Cc1sc2ncccc2c1C1=NCCN1 | 14.5 | 18.9 | 31.8 |  |
| c1cnc2scc(C3=NCCN3)c2c1 | 12.2 | 14.2 | 28.2 |  |
| Clc1cnc2[nH]cc(C3=NCCN3)c2c1 | 12.4 | 15.2 | 29.6 |  |
